In ChEMBL document CHEMBL3272171, “Tyrosylated analogues of somatostatin” (J Med Chem, 1976) one finds Activity, Rf and K data, which are given here for seven compounds.

The subject of data set [1] is Rattus norvegicus. The data set is described as follows: Inhibition of insulin secretion in jugular vein dosed rat assessed as assessed as hormone level using blood sample from hepatic portal vein by radioimmunoassay relative to somatostatin. Format: functional. Further details: scale not given: the % may be the effect or the level left. Summed up: (§1)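 Rats under ether anaesthesia received test samples by jugular vein injection. Blood was drawn from the hepatic portal vein, and hormone levels were measured by specific radioimmunoassay. Six rats per point. Potency was derived from four-point bioassays with somatostatin as reference standard, with log dose-response parallelism checked.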

Data set [2] can be described thus: Retardation factor of the compound using 2.5% pyridine, 5% 1-butanol and 90% water at pH 4.7 buffer relative to lysine and alanine by ninhydrin spray.
Data set [3] deals with Rattus norvegicus. Nature of the data set: Inhibition of glucagon secretion in jugular vein dosed rat assessed using blood sample from hepatic portal vein assessed as hormone level by radioimmunoassay relative to somatostatin. Format: functional. The arrangement: scale not given: the % may be the effect or the level left. Summed up:
as §1

The nature of data set [4]: Partition coefficient, K of the compound using system BAW at 4:1:5 ratio. The class given is physicochemical.
A short description of data set [5]: Inhibition of growth hormone spontaneous secretion in rat anterior pituitary cells assessed as hormone level by radioimmunoassay relative to somatostatin. Format: functional, Pituitary gland cell. Further details: scale not given: the % may be the effect or the level left.

Each structure is given as a SMILES string. Bridge positions count the residues as written; N and C are the ends. Square brackets hold non-standard residues; d marks the D form. Peptide text beside a SMILES is read from it.

For `C[C@@H](O)[C@@H]1NC(=O)[C@H](Cc2ccccc2)NC(=O)[C@H]([C@@H](C)O)NC(=O)[C@H](CCCCN)NC(=O)[C@H](Cc2c[nH]c3ccccc23)NC(=O)[C@H](Cc2ccccc2)NC(=O)[C@H](Cc2ccccc2)NC(=O)[C@H](CC(N)=O)NC(=O)[C@H](CCCCN)NC(=O)[C@@H](NC(=O)CNC(=O)[C@@H](N)Cc2ccc(O)cc2)CSSC[C@@H](C(=O)O)NC(=O)[C@H](CO)NC1=O`, the Activity in the data set with Rattus norvegicus [1] was 70%; in the data set on Rattus norvegicus [3] it was 78%; in data set [5], 116%. In addition, in data set [2], the Rf is listed as 0.33. Further, the K in data set [4] worked out at 0.41.

As to `C[C@@H](O)[C@@H]1NC(=O)[C@H](Cc2ccccc2)NC(=O)[C@H]([C@@H](C)O)NC(=O)[C@H](CCCCN)NC(=O)[C@@H](Cc2c[nH]c3ccccc23)NC(=O)[C@H](Cc2ccccc2)NC(=O)[C@H](Cc2ccccc2)NC(=O)[C@H](CC(N)=O)NC(=O)[C@H](CCCCN)NC(=O)[C@@H](NC(=O)CNC(=O)[C@@H](N)Cc2ccc(O)cc2)CSSC[C@@H](C(=O)O)NC(=O)[C@H](CO)NC1=O`, the figures for the Activity (in the data set on Rattus norvegicus [1]; in data set [5]) were 659% and 400%, respectively. In data set [2], this compound showed a Rf of 0.38. In addition, the K in data set [4] is given as 0.34.

On to `C[C@H](N)C(=O)NCC(=O)N[C@H]1CSSC[C@@H](C(=O)O)NC(=O)[C@H](CO)NC(=O)[C@H]([C@@H](C)O)NC(=O)[C@H](Cc2ccc(O)cc2)NC(=O)[C@H]([C@@H](C)O)NC(=O)[C@H](CCCCN)NC(=O)[C@H](Cc2c[nH]c3ccccc23)NC(=O)[C@H](Cc2ccccc2)NC(=O)[C@H](Cc2ccccc2)NC(=O)[C@H](CC(N)=O)NC(=O)[C@H](CCCCN)NC1=O` (H-AGCKNFFWKTYTSC-OH; disulfide 3-14), for which the values for the Activity (in the data set with Rattus norvegicus [1]; in the data set with Rattus norvegicus [3]; in data set [5]) were 252%, 65% and 65%, respectively. Besides, in data set [2], the Rf is recorded as 0.45. For the same compound, the K in data set [4] came out at 0.24.

`C[C@H](N)C(=O)NCC(=O)N[C@H]1CSSC[C@@H](C(=O)O)NC(=O)[C@H](CO)NC(=O)[C@H]([C@@H](C)O)NC(=O)[C@H](Cc2ccccc2)NC(=O)[C@H]([C@@H](C)O)NC(=O)[C@H](CCCCN)NC(=O)[C@@H](Cc2ccc(O)cc2)NC(=O)[C@H](Cc2ccccc2)NC(=O)[C@H](Cc2ccccc2)NC(=O)[C@H](CC(N)=O)NC(=O)[C@H](CCCCN)NC1=O` (H-AGCKNFF[dY]KTFTSC-OH; disulfide 3-14): the values for the Activity (with Rattus norvegicus [1]; in the data set on Rattus norvegicus [3]; in data set [5]) were 28%, less than 10% and 10%, respectively. The Rf in data set [2] was found to be 0.41. In data set [4], the K is 0.24.

Regarding `C[C@H](N)C(=O)NCC(=O)N[C@H]1CSSC[C@@H](C(=O)O)NC(=O)[C@H](CO)NC(=O)[C@H]([C@@H](C)O)NC(=O)[C@H](Cc2ccccc2)NC(=O)[C@H]([C@@H](C)O)NC(=O)[C@H](CCCCN)NC(=O)[C@H](Cc2c[nH]c3ccccc23)NC(=O)[C@H](Cc2ccc(O)cc2)NC(=O)[C@H](Cc2ccccc2)NC(=O)[C@H](CC(N)=O)NC(=O)[C@H](CCCCN)NC1=O` (H-AGCKNFYWKTFTSC-OH; disulfide 3-14), the results for the Activity (with Rattus norvegicus [1]; in the data set with Rattus norvegicus [3]; in data set [5]) were 75%, 109% and 108%, respectively. The compound further showed a Rf in data set [2] of 0.44. The K in data set [4] is on record as 0.23.

For `C[C@H](N)C(=O)NCC(=O)N[C@H]1CSSC[C@@H](C(=O)O)NC(=O)[C@H](CO)NC(=O)[C@H]([C@@H](C)O)NC(=O)[C@H](Cc2ccccc2)NC(=O)[C@H]([C@@H](C)O)NC(=O)[C@H](CCCCN)NC(=O)[C@H](Cc2c[nH]c3ccccc23)NC(=O)[C@H](Cc2ccccc2)NC(=O)[C@H](Cc2ccc(O)cc2)NC(=O)[C@H](CC(N)=O)NC(=O)[C@H](CCCCN)NC1=O` (H-AGCKNYFWKTFTSC-OH; disulfide 3-14), the figures for the Activity (with Rattus norvegicus [1]; in the data set with Rattus norvegicus [3]; in data set [5]) were 12%, 14% and 29%, respectively. Also, the Rf in data set [2] was found to be 0.38. The K in data set [4] is listed as 0.23.

The compound `C[C@H](N)C(=O)NCC(=O)N[C@H]1CSSC[C@@H](C(=O)O)NC(=O)[C@H](CO)NC(=O)[C@H]([C@@H](C)O)NC(=O)[C@H](Cc2ccccc2)NC(=O)[C@H]([C@@H](C)O)NC(=O)[C@H](CCCCN)NC(=O)[C@H](Cc2c[nH]c3ccccc23)NC(=O)[C@H](Cc2ccccc2)NC(=O)[C@H](Cc2ccccc2)NC(=O)[C@H](CC(N)=O)NC(=O)[C@H](CCCCN)NC1=O` [SOMATOSTATIN] gave a Rf in data set [2] of 0.43.
